Reference: ChEMBL document CHEMBL1144013, “Indol-3-yl-tetramethylcyclopropyl ketones: effects of indole ring substitution on CB2 cannabinoid receptor activity” (J Med Chem, 2008)

Legend:
[1] = biological target: T1, Cannabinoid receptor 2 (Homo sapiens, UniProt P34972); assay: Displacement of [3H]CP-55940 from human recombinant CB2 receptor expressed in HEK cells; type: cell-based, HEK293
[2] = biological target: T1, Cannabinoid receptor 2; assay: Agonist activity at human recombinant CB2 receptor expressed in HEK cells assessed as calcium mobilization by FLIPR relative to CP-55940; type: functional, cell-based; conditions: HEK293
Procedure, shortened: (§1)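 HEK cells stably coexpressing human CB2 and chimeric Gαq/o5 protein, seeded 75,000/well one day before; no-wash calcium dye.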

[3] = biological target: T1, Cannabinoid receptor 2; assay: Agonist activity at human recombinant CB2 receptor expressed in HEK cells assessed as calcium mobilization by FLIPR; type: functional, cell-based, HEK293; procedure, shortened: as §1
[4] = organism: Homo sapiens; assay: Selectivity for human recombinant CB2 receptor over human recombinant CB1 receptor
Procedure, shortened: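 Ki ratio from [3H]CP-55940 (0.5 nM) competition binding: human CB1 membranes from stably expressing […] cells versus human CB2 membranes from stably expressing HEK cells. Tris-HCl pH 7.4 buffer with EDTA, MgCl2, BSA; 90 min at 30 °C; filtration counting; nonspecific with 10 µM unlabeled ligand; ≥3 experiments in duplicate.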

[5] = biological target: Cannabinoid receptor 1 (Homo sapiens, UniProt P21554); assay: Displacement of [3H]CP-55940 from human recombinant CB1 receptor expressed in HEK cells; type: cell-based, HEK293
Cannabinoid receptor 1, sequence (P21554 whole entry): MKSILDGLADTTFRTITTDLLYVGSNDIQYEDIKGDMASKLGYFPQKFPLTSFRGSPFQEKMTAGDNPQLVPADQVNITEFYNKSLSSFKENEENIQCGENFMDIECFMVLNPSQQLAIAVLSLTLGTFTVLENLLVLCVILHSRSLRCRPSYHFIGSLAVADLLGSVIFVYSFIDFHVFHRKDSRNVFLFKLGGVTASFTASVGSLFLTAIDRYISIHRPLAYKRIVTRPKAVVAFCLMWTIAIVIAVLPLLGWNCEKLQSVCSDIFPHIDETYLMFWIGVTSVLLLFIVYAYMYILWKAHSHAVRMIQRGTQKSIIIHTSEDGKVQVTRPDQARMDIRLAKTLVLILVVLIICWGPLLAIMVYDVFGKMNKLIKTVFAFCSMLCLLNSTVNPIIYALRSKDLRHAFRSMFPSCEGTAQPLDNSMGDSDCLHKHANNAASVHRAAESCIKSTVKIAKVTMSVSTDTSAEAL

T1 sequence (P34972 whole entry): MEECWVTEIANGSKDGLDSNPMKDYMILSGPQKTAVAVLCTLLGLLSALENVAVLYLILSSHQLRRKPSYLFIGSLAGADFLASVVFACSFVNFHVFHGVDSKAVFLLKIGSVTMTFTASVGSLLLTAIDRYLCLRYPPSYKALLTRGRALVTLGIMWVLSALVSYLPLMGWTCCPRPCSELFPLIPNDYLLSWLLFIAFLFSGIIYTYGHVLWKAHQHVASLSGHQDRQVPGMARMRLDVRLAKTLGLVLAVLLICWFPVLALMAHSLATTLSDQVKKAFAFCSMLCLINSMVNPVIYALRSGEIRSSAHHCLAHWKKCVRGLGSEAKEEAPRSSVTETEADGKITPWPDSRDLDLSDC

Structure (SMILES)	Ki ([1]; read-out: Ki) [nM]	Activity [2] [%]	EC50 [3] [nM]	Ratio Ki [4]	Ki ([5]; read-out: Ki) [nM]	Ki ([5]; read-out: Log Ki (converted)) [nM]	Ki ([5]; hek293, read-out: Ki) [nM]	Ki ([1]; read-out: Log Ki (converted)) [nM]	Ki ([1]; hek293, read-out: Ki) [nM]
CC1(C)C(C(=O)c2cn(CC3CCOCC3)c3cc4c(cc23)OCO4)C1(C)C	1	62	18						
CC1(C)C(C(=O)c2cn(CCN3CCOCC3)c3cccc([N+](=O)[O-])c23)C1(C)C	297		> 10000	> 34	> 10000				
COc1cc2c(cc1OCc1ccccc1)c(C(=O)C1C(C)(C)C1(C)C)cn2CC1CCOCC1	1.8		> 10000						
Cc1c(C(=O)C2C(C)(C)C2(C)C)c2ccccc2n1CCN1CCOCC1	27	60	227	> 370	> 10000				
CC1(C)C(C(=O)c2cn(CC3CCOCC3)c3cc(C#N)ccc23)C1(C)C	5	67	45						
CC1(C)C(C(=O)c2cn(CC3CCOCC3)c3cc(OCc4ccccc4)ccc23)C1(C)C	0.88	45	135						
CC(=O)Nc1cccc2c1c(C(=O)C1C(C)(C)C1(C)C)cn2CCN1CCOCC1	> 1000		> 10000		> 2200	> 2190			
CC1(C)C(C(=O)c2cn(CCN3CCOCC3)c3ccc(O)cc23)C1(C)C	92		> 10000	> 109	> 10000				
CC1(C)C(C(=O)c2cn(CC3CCOCC3)c3cc(CN)ccc23)C1(C)C	62		> 10000	> 16	> 1000				
CC1(C)C(C(=O)c2cn(CC3CCOCC3)c3ccc(O)cc23)C1(C)C	1.9	78	7						
COC(=O)c1ccc2c(c1)c(C(=O)C1C(C)(C)C1(C)C)cn2CC1CCOCC1	238		> 10000	> 42	> 10000				
CC1(C)C(C(=O)c2cn(CC3CCOCC3)c3ccc(CO)cc23)C1(C)C	113	53	73	> 88	> 10000				
CC1(C)C(C(=O)c2cn(CC3CCOCC3)c3ccc(F)cc23)C1(C)C	1.6	88	22	756	1210				
CC1(C)C(C(=O)c2cn(CC3CCOCC3)c3ccc(N)cc23)C1(C)C	9.3	80	10	108		> 1000	> 1000		
CC1(C)C(C(=O)c2cn(CC3CCOCC3)c3ccccc23)C1(C)C	0.21	133	7						
CC1(C)C(C(=O)c2cn(CC3CCOCC3)c3c(F)c(F)c(F)c(F)c23)C1(C)C	5	88	37	13	66				
CC1(C)C(C(=O)c2cn(CCN3CCOCC3)c3cc(OCc4ccccc4)ccc23)C1(C)C	2.9		> 10000						
COc1ccc2c(c1)c(C(=O)C1C(C)(C)C1(C)C)cn2CCN1CCOCC1	237		> 10000	> 15	> 3500	> 3470			
CC1(C)C(C(=O)c2cn(CC3CCOCC3)c3cc(S(C)(=O)=O)ccc23)C1(C)C	3		> 10000	423	1270				
CC1(C)C(C(=O)c2cn(CC3CCOCC3)c3ccc(Cl)cc23)C1(C)C	3	69	92	171	512				
CC1(C)C(C(=O)c2cn(CC3CCOCC3)c3cc(O)c(O)cc23)C1(C)C	21	106	21						
COC(=O)c1ccc2c(C(=O)C3C(C)(C)C3(C)C)cn(CC3CCOCC3)c2c1	1.4		> 10000						
Cc1ccc2c(C(=O)C3C(C)(C)C3(C)C)cn(CC3CCOCC3)c2c1	0.15		> 10000						

Structure (SMILES)	Ki ([1]; read-out: Ki) [nM]	Activity [2] [%]	EC50 [3] [nM]	Ratio Ki [4]	Ki ([5]; read-out: Ki) [nM]	Ki ([5]; read-out: Log Ki (converted)) [nM]	Ki ([5]; hek293, read-out: Ki) [nM]	Ki ([1]; read-out: Log Ki (converted)) [nM]	Ki ([1]; hek293, read-out: Ki) [nM]
CC1(C)C(C(=O)c2cn(CC3CCOCC3)c3cc(Br)ccc23)C1(C)C	0.65		> 10000						
CC1(C)C(C(=O)c2cn(CC3CCOCC3)c3cc(O)ccc23)C1(C)C	8.5	107	15	> 353	> 3000	> 3020			
CC1(C)C(C(=O)c2cn(CCN3CCOCC3)c3cccc(NS(C)(=O)=O)c23)C1(C)C	> 1000		> 10000						
COc1ccc2c(c1)c(C(=O)C1C(C)(C)C1(C)C)cn2CC1CCOCC1	4.6	35	61	61	282				
COc1cc2c(cc1O)c(C(=O)C1C(C)(C)C1(C)C)cn2CC1CCOCC1	0.7		> 10000						
CC1(C)C(C(=O)c2cn(CC3CCOCC3)c3ccc(OCc4ccccc4)cc23)C1(C)C	1.3		> 10000	183	238				
CC1(C)C(C(=O)c2cn(CC3CCOCC3)c3ccc(OCCCCBr)cc23)C1(C)C	72		> 10000	> 139	> 10000				
COc1cccc2c(C(=O)C3C(C)(C)C3(C)C)cn(CC3CCOCC3)c12	0.12		> 10000						
CC1(C)C(C(=O)c2cn(CC3CCOCC3)c3ccc(CN)cc23)C1(C)C	> 1000		> 10000		> 10000				
COc1ccc2c(C(=O)C3C(C)(C)C3(C)C)cn(CCN3CCOCC3)c2c1			> 10000					1.58	
CC1(C)C(C(=O)c2cn(CC3CCOCC3)c3cc(C(F)(F)F)ccc23)C1(C)C	3.5		> 10000	20	70				
CC1(C)C(C(=O)c2cn(CC3CCOCC3)c3ccc(C#N)cc23)C1(C)C	30	65	226						
CC1(C)C(C(=O)c2cn(CCN3CCOCC3)c3ccc(OCc4ccccc4)cc23)C1(C)C			> 10000		> 10000			> 1000	> 1000
CC1(C)C(C(=O)c2cn(CC3CCOCC3)c3c(O)cccc23)C1(C)C	3.2		> 10000						
COCc1ccc2c(c1)c(C(=O)C1C(C)(C)C1(C)C)cn2CC1CCOCC1	26	50	41						
COc1ccc2c(C(=O)C3C(C)(C)C3(C)C)cn(CC3CCOCC3)c2c1	0.51		> 10000	78	40				
CC1(C)C(C(=O)c2cn(CC3CCOCC3)c3ccc(-c4ccccc4)cc23)C1(C)C	58		> 10000						
CCCn1c(C)c(C(=O)c2cccc3ccccc23)c2ccccc21		75							
CC1(C)C(C(=O)c2cn(CC3CCOCC3)c3ccc(OCCCCO)cc23)C1(C)C	260		> 10000	> 38	> 10000				
CC1(C)C(C(=O)c2cn(CC3CCOCC3)c3c(OCc4ccccc4)cccc23)C1(C)C	3.1		> 10000	353	1100				
CC1(C)C(C(=O)c2cn(CC3CCOCC3)c3cc(Cl)ccc23)C1(C)C	2.5	60	10						
CN1CCCCC1Cn1cc(C(=O)c2cc([N+](=O)[O-])ccc2I)c2ccccc21 (stereo unspecified)	11.5		> 10000	110	1270				
